This excerpt belongs to a sample that is enriched for hits.
B2AR ag = activates human beta-2 adrenergic receptor causing internalization; 340,000 tested, 0.43% active; P07550; Am2.2-beta2AR cells, FAP receptor internalization, flow cytometry; response, % (concentration not given with the values);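 active = response above a set limit, near 3 SD of response in nonfluorescent compounds, cut at about 42% in these data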
pCIP destab = p/CIP protein destabilization; Q05BA5; F442A p/CIP-EGFP cells, EGFP fluorescence, 16 h; decrease of EGFP signal, % at 10 µM; 290,000 tested, 0.01% active;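 active = EGFP signal decrease of at least 30% at 10 µM or well 3 SD below plate mean, unless failing retest; inactive = the rest, including hits failing retest or dose response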
Target sequence (Q05BA5 1-1403): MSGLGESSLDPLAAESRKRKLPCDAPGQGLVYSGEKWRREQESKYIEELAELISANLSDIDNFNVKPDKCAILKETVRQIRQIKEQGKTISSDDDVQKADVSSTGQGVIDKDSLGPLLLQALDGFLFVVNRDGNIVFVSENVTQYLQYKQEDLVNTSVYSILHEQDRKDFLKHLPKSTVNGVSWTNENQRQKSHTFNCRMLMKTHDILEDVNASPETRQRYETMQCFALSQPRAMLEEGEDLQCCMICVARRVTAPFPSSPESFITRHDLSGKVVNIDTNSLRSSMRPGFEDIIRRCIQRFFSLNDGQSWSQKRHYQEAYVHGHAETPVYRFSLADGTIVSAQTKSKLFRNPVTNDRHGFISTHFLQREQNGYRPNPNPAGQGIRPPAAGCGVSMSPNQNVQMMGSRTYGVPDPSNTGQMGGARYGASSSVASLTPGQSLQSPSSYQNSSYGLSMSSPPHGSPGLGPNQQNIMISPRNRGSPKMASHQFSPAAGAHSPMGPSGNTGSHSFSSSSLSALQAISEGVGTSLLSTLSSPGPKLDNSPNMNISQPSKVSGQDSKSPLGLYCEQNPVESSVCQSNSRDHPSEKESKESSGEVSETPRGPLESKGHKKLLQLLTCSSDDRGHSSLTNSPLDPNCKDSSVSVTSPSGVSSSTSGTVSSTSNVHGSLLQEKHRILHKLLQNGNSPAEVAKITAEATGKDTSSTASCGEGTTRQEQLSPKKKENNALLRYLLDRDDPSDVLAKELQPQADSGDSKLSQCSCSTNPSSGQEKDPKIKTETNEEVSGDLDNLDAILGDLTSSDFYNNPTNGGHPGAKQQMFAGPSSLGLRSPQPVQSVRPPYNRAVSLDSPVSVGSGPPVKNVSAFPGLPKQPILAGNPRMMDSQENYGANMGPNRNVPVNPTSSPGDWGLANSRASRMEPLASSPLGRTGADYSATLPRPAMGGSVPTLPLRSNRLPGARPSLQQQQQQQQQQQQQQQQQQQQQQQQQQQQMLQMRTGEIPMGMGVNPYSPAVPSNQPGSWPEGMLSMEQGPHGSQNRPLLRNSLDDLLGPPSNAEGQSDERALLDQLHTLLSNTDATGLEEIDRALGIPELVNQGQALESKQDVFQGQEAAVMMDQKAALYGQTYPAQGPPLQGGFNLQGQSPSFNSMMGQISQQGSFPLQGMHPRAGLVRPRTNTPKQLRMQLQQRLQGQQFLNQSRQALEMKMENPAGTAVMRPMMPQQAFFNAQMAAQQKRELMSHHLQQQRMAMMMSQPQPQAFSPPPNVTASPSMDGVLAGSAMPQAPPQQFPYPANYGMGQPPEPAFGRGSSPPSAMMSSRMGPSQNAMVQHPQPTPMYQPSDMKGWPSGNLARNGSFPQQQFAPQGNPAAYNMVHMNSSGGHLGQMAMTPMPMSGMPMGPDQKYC
CHOP inhibitor = blocks CHOP induction under ER stress; CHO-K1 CHOP-promoter luciferase, tunicamycin-induced, 15-18 h; inhibition, % at 10 µM; 220,000 tested, 3.8% active; AID 2732;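 active = compounds that reduced the stress-induced luciferase reporter signal by more than about 70% of percent inhibition, limit read from the data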;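 also: 0% = tunicamycin plus vehicle and 100% = wells without tunicamycin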
XBP1 UPR activ = activators of adaptive arm of unfolded protein response (XBP1); CHO-XBP1 luciferase reporter, IRE1-XBP1 UPR activation, luminescence; percent of tunicamycin response, DMSO as zero; activation, % at 20 µM; 330,000 tested, 0.33% active; AID 463104;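 active = versus positive control, 20 µM dose yields 30% or more activation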;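 also: 100% = tunicamycin at 10 µg/mL and 0% = DMSO only wells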
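Test system: CHO-XBP1 luciferase reporter cells | Buffer or medium: Serum-containing F12 medium, 10% FBS | Schedule: 6 h compound exposure at 37 °C, 5% CO2 | Detection: Steady-Glo luciferase glow luminescence, 10 min after reagent addition | Read-out basis: Activation, % of tunicamycin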
UPR CHOP act = apoptotic UPR (CHOP) activation. CHO-CHOP luciferase reporter, luminescence; percent of tunicamycin response over DMSO baseline. activation, % at 10 µM. 330,000 tested, 0.34% active. AID 449763;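 active = at 10 µM dose, activation of 40% or more, normalized to positive control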;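 also: 100% = tunicamycin at 10 µg/mL and 0% = DMSO alone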
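Assay system: CHO cells with stable CHOP pathway luciferase reporter; Buffer or medium: F12 plus 10% serum; Times: 16-18 h cell attachment, then 6 h compound exposure, 37 °C; Signal: luciferase luminescence; Read-out basis: percent activation relative to tunicamycin control; Control set: tunicamycin high control, DMSO low control.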
Dynein transport = dynein cargo transport inhibition. 220,000 tested, 0.47% active. z-score, hits read low. AID 1381. 3617.4 mouse cells, GR-EGFP nuclear translocation imaging; test concentration mostly 20 µM; stimulated with dexamethasone, 1 µM; stronger effect = lower value;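 active = plate z-score of nuclear minus cytoplasmic receptor signal below a set negative limit, without overly bright fluorescence or cell loss, cut at about -3.5 in these data, passing the limit was not always enough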;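 also: z-score of nuclear minus cytoplasmic ring GR-EGFP intensity difference per well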
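Buffer or medium: tet-free, stripped-serum medium; reagent: dexamethasone at 1.0 µM final, 30 min; incubation: 48 h induction, 1 h compound, 30 min dex at 37 °C; measured by: formaldehyde fixation, Hoechst nuclear stain, 10x automated fluorescence imaging; read-out: nuclear-to-cytoplasmic GR-EGFP distribution per well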
CHOP inh conf = confirmation of CHOP induction inhibitors | shares compounds with CHOP inhibitor | CHO-CHOP promoter luciferase reporter, tunicamycin-induced, luminescence | 2,100 tested, 45% active | AID 504437 | inhibition, % at 10 µM;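 active = mean of three repeat readings of reporter signal inhibition above a set limit, cut at about 70% in these data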;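 also: 0% = tunicamycin plus vehicle and 100% = wells lacking tunicamycin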
* = called active by the depositor; / = no result shown.

SMILES	B2AR ag	pCIP destab	CHOP inhibitor	XBP1 UPR activ	UPR CHOP act	Dynein transport	CHOP inh conf
Cc1cccc(OCCn2c(NC(=O)c3ccco3)nc3ccccc32)c1	-13.2	-17.7	104.0*	7.1	0.6	-0.902	-12.2
Cc1ccc(-n2[nH]c(C)c(C=Nc3ccc4[nH]c(=O)[nH]c4c3)c2=O)cc1	3.9	-6.5	102.7*	-0.2	2.3	-2.1	-3.7
O=C(Nc1ccccc1)C(c1ccccc1)C1CCCC1 (stereo unspecified)	-34.8	0.5	13.8	/	/	-0.602	/
Cc1cccc(N2CCN(C(=O)c3c(C)nn(Cc4ccccc4Cl)c3C)CC2)c1C	5.0	-6.1	102.6*	-1.9	1.4	-0.471	86.2*
CC(C)(C)c1ccc(OCC(=O)N/N=C/C2CC=CCC2)cc1 (stereo unspecified)	13.6	20.8	98.7*	-3.2	7.2	0.569	98.6*
O=C(N/N=C/C(Br)=C/c1ccccc1)c1cc(-c2ccco2)[nH]n1	-3.8	-14.6	103.3*	0.9	5.3	-0.933	8.2
Cn1nc(-c2ccccc2)cc1NC(=O)Nc1ccc(C(C)(C)C)cc1	15.2	-14.1	105.4*	-1.7	-1.2	0.953	81.1*
CC1CCCC(NCC(O)COC(c2ccc(F)cc2)c2ccc(F)cc2)C1C (stereo unspecified)	11.0	-5.9	103.0*	16.2	1.3	0.522	110.9*
O=C(NCc1nnc(SCC(=O)N2CCC(Cc3ccccc3)CC2)o1)c1ccccc1F	-5.1	-11.4	66.5	-0.6	-1.8	-0.775	/
O=C(N/N=C/c1ccccc1Cl)c1n[nH]c2c1CCCC2	4.2	3.9	106.9*	-4.6	-8.9	0.333	82.8*
C=CCn1c(CCc2cc(C(C)(C)C)c(O)c(C(C)(C)C)c2)n[nH]c1=S	10.6	-0.2	101.3*	2.7	-1.8	0.504	86.3*
O=C(Nc1nc2ccccc2n1Cc1ccc(Cl)cc1)c1ccco1	-4.3	-15.7	103.2*	-1.3	0.6	0.74	-53.1
COc1ccc(S(=O)(=O)Nc2ccc3c(c2)C(=O)N([C@H](C)CO)C[C@H](C)[C@@H](CN(C)C(=O)NC(C)C)O3)cc1	-5.3	/	/	-3.6	-1.7	/	/
Cc1ccccc1CSCC(=O)c1c(N)n(C)c(=O)n(C)c1=O	9.0	6.5	-9.8	-1.9	2.1	0.637	/
Cc1ccccc1N1C(=O)c2sc3nc4c(c(=O)n3c2C1=O)CCC4	-18.4	-4.5	106.3*	-1.8	-0.3	-1.18	-14.1
O=C1C2CC=CCC2C(=O)N1c1cccc(OS(=O)(=O)c2ccc3ccccc3c2)c1 (stereo unspecified)	-0.6	-14.9	20.3	1.6	0.2	-0.16	/
Cc1ccc(S(=O)(=O)NCCc2cc3ccc(C)c(C)c3[nH]c2=O)cc1	-4.0	-20.9	/	-3.7	-1.0	/	/
FC(F)(F)c1cccc(-c2ccc(/C=N/Nc3nncc(-c4ccccc4)n3)o2)c1	2.8	-6.2	65.1	4.7	1.0	-0.168	/
CCOc1cc(CNc2ccc(O)cc2)cc(Br)c1OCc1ccccc1F	12.6	-11.9	109.6*	4.5	0.2	-0.796	63.2
CC[C@@H]1CC=C[C@H]2[C@H]1C(=O)N(Cc1ccccc1)[C@H]2c1ccoc1	23.7	-11.7	101.1*	-2.2	18.7	-2.26	137.4*
C=C1C(=O)O[C@@H]2[C@H]1[C@@H](OC(=O)/C(C)=C/C)C/C(C)=C\C(=O)/C=C(\C)[C@@H]2O	16.8	-16.0	107.4*	-7.2	13.8	-3.32	68.6
CNC(=S)N1CCc2cc(OC)c(OC)cc2C1	0.9	-5.9	6.5	-3.1	-1.7	-0.621	/
Cc1ccc(NC(=O)CSc2nc3ccccc3c(=O)n2CCCC(=O)NCC2CCCO2)cc1 (stereo unspecified)	-13.8	0.3	/	-4.2	0.5	/	/
COc1ccc(C2/C(=C(/O)c3ccc(Br)cc3)C(=O)C(=O)N2C)cc1 (stereo unspecified)	-4.2	2.4	/	-4.7	1.0	/	/
O=C(COc1ccc(Cl)cc1)N(Cc1ccccc1)c1nc(-c2ccccc2)cs1	-0.9	-1.0	103.1*	6.0	3.0	0.0188	54.0
SMILES	B2AR ag	pCIP destab	CHOP inhibitor	XBP1 UPR activ	UPR CHOP act	Dynein transport	CHOP inh conf
Cc1cccc(Oc2ccccc2NC(=O)c2cnccn2)c1	0.6	-4.5	99.1*	-0.6	-2.6	-0.164	-15.8
CCCc1cc(C(=O)Nc2cc(Br)ccc2O)no1	17.9	-13.8	/	9.8	4.9	-0.904	-10.3
CCOC(=O)C1=C(NC(=S)NC(=O)c2ccccc2)c2ccccc2CC1(C)CC (stereo unspecified)	22.2	-2.5	47.7	0.2	4.5	3.26	/
Cc1ccc(NC(=O)c2nc[nH]c2C(=O)N2CCN(c3ccccc3)CC2)cc1	-6.9	3.3	34.4	-1.3	0.0	-0.572	/
CCCCCCC(=O)c1c(C)[nH]c(C(=O)OCC)c1C	6.8	-6.9	34.4	3.5	7.0	1.41	/
Cc1cccc2cc(C#N)c(NCCCNS(=O)(=O)c3ccc(Cl)cc3)nc12	3.4	2.2	103.6*	-0.6	-1.5	-0.48	53.6
Cc1ccc(-c2cc(N)n[nH]2)cc1	5.5	7.0	7.7	0.5	-0.7	-0.813	/
Cc1cc2cc(CN(Cc3ccco3)C(=O)C3CCCCC3)c(=O)[nH]c2cc1C	-1.6	7.9	105.4*	5.7	-1.2	0.552	36.6
Cc1ccc2nc(-c3cc(-c4ccccc4)no3)cn2c1	1.8	-5.6	105.0*	-8.6	-4.8	-0.96	73.9*
CC1(NCC(O)COc2cccc3[nH]ccc23)CCC(C(C)(C)NC(=O)CBr)CC1 (stereo unspecified)	/	/	-10.8	/	/	/	/
O=C(Nc1csc([N+](=O)[O-])c1)Nc1ccccc1Cl	8.0	-14.9	19.7	1.4	5.9	-0.406	/
CN(C(=O)CCCOc1ccc2[nH]c(=O)ccc2c1)C1CCCCC1	/	/	7.8	/	/	/	/
CN(C)CCCN(C(=O)c1ccco1)c1nc2ccc(Br)cc2s1	17.7	-3.9	1.4	-1.9	0.9	3.74	/
COc1ccc(Br)cc1CSC(=N)N	0.9	6.3	6.2	0.2	-1.5	1.62	/
Cc1ccc(O)c(-c2cc(-c3ccccc3C)[nH]n2)c1	3.1	-8.0	106.2*	5.5	2.8	-1.27	8.5
Cn1c(=O)c2ncn(CC(=O)Nc3nc(-c4ccc(Cl)cc4)cs3)c2n(C)c1=O	5.4	-36.5	99.6*	-0.4	1.9	-0.345	60.9
CCCn1c(=S)[nH]c2cc(C(=O)N3CCc4ccccc4C3)ccc2c1=O	-14.1	1.6	101.9*	1.7	0.0	-0.545	14.2
CC(C)(C)OC(=O)C[C@@H]1C/C=C\C[C@H](CC(=O)N(CCO)Cc2ccccc2)C(=O)NC[C@H](c2ccccc2)OC1=O	3.8	/	/	-3.0	1.1	/	/
